{"source": "paper PMC8569251", "about": "(European journal of pharmaceutical sciences : official …, 2020)", "key": {"C. albicans yeast": {"test_system": "C. albicans yeast", "assay": "Antimicrobial activity", "format": "cell-based, C. albicans SC5314"}, "E. coli": {"test_system": "E. coli", "assay": "Antimicrobial activity", "format": "cell-based", "conditions": "24 h incubation; MIC100", "outline": "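E. coli from LB medium, inoculated into LB broth at 10⁵ CFU/mL in 96-well plates with test compound at 1–400 µg/mL. Concentrations re-tested in 1 µg/mL (low MIC) or 5 µg/mL (high MIC) steps. MIC is the lowest concentration giving 100% growth inhibition. Triplicate. Colistin positive control; compound-free culture negative control.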"}, "[1]": {"test_system": "C. albicans hyphae (biofilm)", "assay": "Inhibition of Candida biofilm", "format": "cell-based, C. albicans SC5314"}, "[2]": {"test_system": "methicillin-resistant Staphylococcus aureus (MRSA) LAC300", "assay": "Antimicrobial activity", "format": "cell-based", "conditions": "24 h, read-out: MIC, Bacteria S. aureus"}, "[3]": {"conditions": "experimental activities, −log MIC50, QSAR training set"}}}
{"compound": "CC(=O)N1CCN(c2ccc(OCC3COC(Cn4ccnc4)(c4ccc(Cl)cc4Cl)O3)cc2)CC1", "note": "(stereo not shown) [Ketoconazole, reference compound]", "values": [{"measurement": "MIC", "setting": "C. albicans yeast; 24 h, read-out: MIC, C. albicans Yeast", "value": 3, "unit": "µg/mL"}]}
{"compound": "COc1cc(C=C2SC(=S)NC2=O)ccc1OCc1cccc(C(F)(F)F)c1", "note": "[SR7]", "values": [{"measurement": "MIC, Bacteria E. coli", "setting": "E. coli", "value": "100 ± 5", "unit": "µg/mL"}, {"measurement": "hyphae inhibition", "setting": "[1]; 10 μg/mL", "value": 90, "unit": "%"}, {"measurement": "MIC, C. albicans Hyphae", "setting": "[1]; 24 h incubation, 100% inhibition of biofilm (hyphal) formation (MIC100)", "value": "10 ± 3", "unit": "µg/mL"}, {"measurement": "pMIC50 Hyphae", "setting": "[1]; [3]", "value": 4.764, "unit": "M/L"}, {"measurement": "MIC, C. albicans Yeast", "setting": "C. albicans yeast; 24 h incubation, lowest concentration inhibiting 100% of growth (MIC100)", "value": "125 ± 10", "unit": "µg/mL"}, {"measurement": "pMIC50 Yeast", "setting": "C. albicans yeast; [3]", "value": 3.579, "unit": "M/L"}]}
{"compound": "CN[C@H](CC(C)C)C(=O)N[C@H]1C(=O)N[C@@H](CC(N)=O)C(=O)N[C@H]2C(=O)N[C@H]3C(=O)N[C@H](C(=O)N[C@H](C(=O)O)c4cc(O)cc(O)c4-c4cc3ccc4O)[C@H](O)c3ccc(c(Cl)c3)Oc3cc2cc(c3O[C@@H]2O[C@H](CO)[C@@H](O)[C@H](O)[C@H]2O[C@H]2C[C@](C)(N)[C@H](O)[C@H](C)O2)Oc2ccc(cc2Cl)[C@H]1O", "note": "[Vancomycin]", "values": [{"measurement": "MIC", "setting": "[2]", "value": 3, "unit": "µg/mL"}]}
{"compound": "Colistin [reference compound]", "values": [{"measurement": "MIC, Bacteria E. coli", "setting": "E. coli", "value": 5, "unit": "µg/mL"}]}
{"compound": "Triton X-100", "values": [{"measurement": "erythrocyte hemolysis (positive control)", "setting": "human erythrocytes", "value": 100, "unit": "%"}]}
